# From PubChem
# A selection: hits, their analogues and other compounds. The true share with any hit is near 1.5%.
# Mdm2 ligase inh – blocks human Mdm2 ubiquitin ligase activity; Q00987; cell-based MDM2 ubiquitination luciferase reporter, 2 h; 0 = plate control, 100 = twice control, blank-subtracted; 210,000 compounds, 0.11% hits; AID 1230; signal enhancement, % at 5 µM;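 active means signal enhancement of 30% or more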;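 further: luminescence tracks abundance of the self-degrading MDM2-luciferase fusion protein; higher signal means inhibition of MDM2 E3 ligase activity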
#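 Material: stable MDM2–luciferase fusion reporter cells / Quantity: 2000 cells/well / Dosing: single 5 µM compound dose, 0.2% final DMSO / Buffer or medium: DMEM / Schedule: 4 h cell settling then 2 h compound exposure, 37 °C / Detection: luminescence with SteadyLite reagent, 15 min at room temperature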
# m-calpain inh – blocks pig calpain II enzyme activity. inhibition, % at 16 µM. purified calpain II, fluorogenic peptide substrate, 30 min. 220,000 compounds, 0.37% hits;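 active means inhibition above about 50%, limit read from the data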
# Pf gamet viab – P. falciparum stage V gametocyte viability inhibition; P. falciparum stage V gametocytes, ATP luminescence, 24 h; inhibition, % at 10.9 µM; 150,000 compounds, 0.065% hits;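 active means inhibition above the mean plus 3 SD of compounds within the control limits, set per campaign, cut at about 38% in these data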;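 further: 0% = DMSO wells and 100% = medium only without gametocytes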
# Hsp70 activator – switches on Hsp70 transcription; HeLa Hsp70 promoter luciferase reporter, luminescence; scaled: vehicle 0, proteasome-inhibitor control 100%; 200,000 compounds, 0.04% hits; AID 1203; activation, % at 10 µM;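 active means activation above the mean across all tested compounds plus 3 SD, cutoff set per campaign, cut at about 5.5% in these data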;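 further: 100% = MG132 at 30 µM as the positive control and 0% = DMSO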
# Wee1 degr inh – blocks degradation of human Wee1 kinase. P30291. HeLa Luc-Wee1K328M stability, luciferase luminescence; 100% = proteasome inhibitor MG132 effect. reporter increase, % at 5 µM. 220,000 compounds, 1.2% hits;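 active means activation above the mean of all tested compounds plus 3 SD, set per screening run, cut at about 8.8% in these data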;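 further: cells exposed to compound for 20 h before luminescence read; 0% = DMSO alone and 100% = MG132 at 30 µM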
# Target sequence (P30291 whole entry K328M): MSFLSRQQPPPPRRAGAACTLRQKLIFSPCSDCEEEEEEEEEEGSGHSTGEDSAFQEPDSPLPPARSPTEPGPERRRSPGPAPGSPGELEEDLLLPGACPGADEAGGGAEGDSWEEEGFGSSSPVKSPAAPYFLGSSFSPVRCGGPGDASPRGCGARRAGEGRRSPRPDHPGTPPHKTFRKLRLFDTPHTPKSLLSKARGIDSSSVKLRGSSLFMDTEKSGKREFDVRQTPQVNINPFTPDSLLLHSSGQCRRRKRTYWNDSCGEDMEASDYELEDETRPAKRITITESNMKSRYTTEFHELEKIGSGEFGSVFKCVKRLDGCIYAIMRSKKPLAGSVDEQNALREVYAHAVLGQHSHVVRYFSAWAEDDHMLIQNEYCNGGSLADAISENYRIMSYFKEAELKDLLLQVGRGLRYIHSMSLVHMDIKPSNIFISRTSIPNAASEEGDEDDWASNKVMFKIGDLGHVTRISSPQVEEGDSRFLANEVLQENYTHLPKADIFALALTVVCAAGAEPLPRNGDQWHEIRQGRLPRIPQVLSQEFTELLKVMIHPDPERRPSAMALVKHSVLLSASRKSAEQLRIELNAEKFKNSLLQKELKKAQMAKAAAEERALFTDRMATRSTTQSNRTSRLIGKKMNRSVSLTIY
# * hit, by the source's call; · = not tested or not shown.
SMILES,Mdm2 ligase inh,m-calpain inh,Pf gamet viab,Hsp70 activator,Wee1 degr inh
Cc1occc1C(=O)N/N=C/C=C\c1ccccc1[N+](=O)[O-],-9,11,-22,0,2
NC(=S)N(c1ccccc1)c1ccccc1,-13,-25,-3,0,9.6*
Cn1c(=NC(=O)C(C)(C)C)sc2cccc(F)c21,-6,-5,-6,·,-2
CN(C)CC(CCC(CN(C)C)C(=O)c1ccccc1)C(=O)c1ccccc1 (stereo not given),-44,-4,·,·,11*
O=C(c1ccc(Cl)cc1)c1oc2ccccc2c1CS(=O)(=O)c1ccccc1,-14,60*,·,0,-1
CCOC(=O)c1c(CSC(=N)N)n(-c2ccccc2)c2cc(Br)c(OC(C)=O)cc12,-13,-42,-26,·,-1
O=[N+]([O-])c1cccc(/C=C/c2ccncc2)c1,-9,1,4,·,-1
CCOC(=O)c1[nH]c(C)c(CN(CCc2ccccc2)S(C)(=O)=O)c1C,-9,-7,·,0,-1
Cc1ccc(SCC(=O)N/N=C/c2ccco2)cc1,·,·,-11,·,·
CCOC(=O)c1nnn(-c2ccc([N+](=O)[O-])cc2)c1C,-23,8,·,0,8.8*
COCCNC(=O)c1cc(-c2ccccc2)n(Cc2cc(C)no2)n1,·,·,3,·,·
CCOC(=O)N1CCN(C(=O)c2ccc(CS(=O)(=O)c3ccccc3OC)o2)CC1,-22,-6,-29,0,-4
COc1cc(C(=O)Nc2cccc(S(=O)(=O)N3CCCC3)c2)cc(OC)c1C,-19,-22,16,·,0
CCCCN(CCCC)C(=O)CSc1nnc2n(C)c(=O)c3c4c(sc3n12)CCCC4,6,-8,·,0,5
O=C(NCc1ccc(OC(F)(F)F)cc1)c1cccc2c1C(=O)c1ccc(N3CCCC3)cc1S2(=O)=O,·,·,39*,·,·
O=C(CS(=O)(=O)Cc1ccccc1)Nc1ccc2c(c1)OCO2,-23,-39,-4,0,11*
Cc1c(C(=O)Nc2cccc([N+](=O)[O-])c2)csc1-c1ccccc1,-29,4,6,0,10*
CC(C)(C)c1[nH]nc2c1C(c1cccnc1)C(C#N)=C(N)O2 (stereo not given),-26,2,9,0,9.9*
COC(=O)c1ccc2nc(NC(=O)C(C)(C)C)sc2c1,-70,91*,·,-1,-4
O=C1Cc2ccccc2C(c2ccccc2)N1 (stereo not given),-14,7,·,0,2
CC(C)(C)N1C(=O)[C@H]2[C@@H](c3ccc(Br)cc3)N3C(=O)N(c4ccccc4)C(=O)[C@@]3(C)[C@H]2C1=O,·,·,17,·,·
O=C1CC2C(=O)NCCN2C(=NC(=O)c2ccccc2)N1 (stereo not given),0,6,·,0,0
CC(C)Cc1cc(C(C)(C)C)ccc1OC(=S)N(C)C,·,·,-2,·,·
Cn1c(=N)n(CC(=O)c2ccc(Br)s2)c2ccccc21,6,8,-10,0,6
C=CCc1ccc2oc(C(=O)OCC)cc(=O)c2c1O,-3,4,-5,·,10*
SMILES,Mdm2 ligase inh,m-calpain inh,Pf gamet viab,Hsp70 activator,Wee1 degr inh
CS/C(=N\S(=O)(=O)c1cccs1)Nc1ccc(F)c(Cl)c1,-3,-4,59*,0,-2
O=C(N=C1SCC(=O)N1c1ccccc1)c1ccco1,-6,15,·,0,-1
CC(C)c1nc(SCC(=O)Nc2cccc(S(N)(=O)=O)c2)n[nH]1,-13,-11,·,0,10*
CCOCCn1c(CN2CCc3ccccc3C2)nc2c1c(=O)n(C)c(=O)n2C,-13,-3,19,·,5
O=c1/c(=C\c2ccc(F)cc2)sc2n1CCCN=2,-3,10,-9,0,9.3*
CCOCCCNc1ccc(N2C(=O)C3CCCCC3C2=O)cc1[N+](=O)[O-] (stereo not given),-4,59*,-15,0,3
CC(C)COc1ccc(C(=O)NC(CC(C)C)C(=O)O)cc1 (stereo not given),-5,-37,·,0,-1
CC(C)(C)c1nc(SCC(=O)c2ccccc2)c2ccccc2n1,2,52*,-25,0,1
COc1ccc(CCNC(=O)COc2ccc(-c3ccc(C)cc3)cc2)cc1OC,-11,18,·,0,1
O=C(O)CSCCOc1ccc(OCCSCC(=O)O)cc1,-11,-4,-4,0,10*
Cc1cc(NC(=O)c2ccc3c(c2)C(=O)N(C)C3=O)no1,-23,-42,·,0,1
